How the values were obtained:
Rattus norvegicus [1] = organism: Rattus norvegicus; test: Relative intrinsic activity in stimulation of [35S]GTP gamma-S binding to rat spleen was determined; type: functional
Outline: (§1)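 Relative intrinsic activity is maximal stimulation of [35S]GTPγS binding (0.2 nM) as a percentage of the maximum given by nicotinic acid, which is set at 100%. Rat membranes (adipocyte for line 3, spleen for line 4) at 1 to 1.5 µg protein were incubated 90 min at 25 °C with 10 µM GDP and 100 mM NaCl, then filtered. Values are arithmetic mean ± SEM.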

Rattus norvegicus [2] = organism: Rattus norvegicus; test: Potency required for stimulation of [35S]GTP gamma-S binding to rat spleen was determined; type: functional, organism-based
Rattus norvegicus [3] = organism: Rattus norvegicus; test: G protein activation was measured by stimulation of [35S]GTP gamma-S binding to rat adipocyte membranes; type: functional
Rattus norvegicus [4] = organism: Rattus norvegicus; test: Relative intrinsic activity in stimulation of [35S]GTP gamma-S binding to rat adipocyte was determined; type: functional; outline: as §1

Row | Structure (SMILES) | RIA (Rattus norvegicus [1]) | EC50 (Rattus norvegicus [2]) | EC50 (Rattus norvegicus [3]) | RIA (Rattus norvegicus [4])
1 | O=C(O)c1n[nH]c2c1CCCC2 | 47.2% | 64.6 µM | 85.1 µM | –
2 | O=C(O)c1cc(Cc2ccccc2)n[nH]1 | 50.3% | 86.9 µM | 70.7 µM | 52.4%
3 | CC(C)c1cc(C(=O)O)n[nH]1 | 67.7% | 21.8 µM | 13.7 µM | 49.2%
4 | CCCCc1cc(C(=O)O)n[nH]1 | 80.7% | 2.26 µM | 4.12 µM | 75.7%
5 | O=C(O)c1cccnc1 [NIACIN] | 100% | 0.74 µM | 1.7 µM | 100%
6 | O=C(O)c1cc[nH]n1 | 85.3% | 21.5 µM | 16 µM | 78.5%
7 | O=C(O)c1n[nH]c2c1CCC2 | 55.9% | 6.97 µM | 6.44 µM | 51.7%
8 | O=C(O)c1cc(Cc2cccc(Cl)c2)n[nH]1 | – | – | 46.6 µM | 39.4%
9 | CCCc1cc(C(=O)O)n[nH]1 | 69.9% | 5.09 µM | 6.1 µM | 53.5%

— ChEMBL document CHEMBL1145993, “Pyrazole derivatives as partial agonists for the nicotinic acid receptor” (J Med Chem, 2003)
